Results reported in ChEMBL document CHEMBL5724801, “EUbOPEN Chemogenomics Library - Multiplex” (2024).
Where “and” joins values, the source holds several entries; their conditions need not be identical. Equal entries are not always repeated.

Tested on: Fibroblast
Test: Multiplex assay against human fibroblast
Assay type: toxicity, cell-based
Outline: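 Live cells carried four stains from seeding: Hoechst33342, BioTracker Green Microtubule Cytoskeleton Dye, MitoTracker Red and Annexin V Alexa Fluor 680. They were imaged on a CQ1 microscope at 37°C and 5% CO2 after compound addition. Using CellPathfinder machine-learning gating, cells were split into Hoechst high-intensity objects or normal cells, normal cells into healthy, pyknosed or fragmented nuclei, and pyknosed cells into mitotic or apoptotic; tubulin, mitochondrial-mass and membrane-permeability phenotypes are per cents of healthy-nucleus cells.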

[1] = 12 h, 1 µM, compound concentration 1 uM
[2] = 12 h, 10 µM, compound concentration 10 uM
[3] = 24 h, 1 µM, compound concentration 1 uM
[4] = 24 h, 10 µM, compound concentration 10 uM
[5] = 48 h, 1 µM, compound concentration 1 uM
[6] = 48 h, 10 µM, compound concentration 10 uM

COc1cccc2c1c(NS(=O)(=O)c1ccc(Cl)s1)nn2Cc1cccc(CNC(=O)C(C)(C)O)c1
Population Apoptotic (%) [1]: 43% and 33%
Population Fragmented Nuclei (%) [1]: 16% and 26%
Population Healthy Nuclei (%) [1]: 66% and 54%
Population Hoechst High Intensity Objects (%) [1]: 0%
Population Membrane Permeable-Phenotype (%) [1]: 1% and 4%
Population Mitochondria Different-Phenotype (%) [1]: 2% and 1%
Population Mitotic Cells (%) [1]: 56% and 66%
Population Normal (%) [1]: 99% and 100%
Population Pyknosed Nuclei (%) [1]: 17% and 18%
Population Tubulin-Different-Phenotype (%) [1]: 27% and 18%
Total Cell Count [1]: 134 and 112
Population Apoptotic (%) [2]: 42% and 41%
Population Fragmented Nuclei (%) [2]: 13% and 24%
Population Healthy Nuclei (%) [2]: 72% and 55%
Population Hoechst High Intensity Objects (%) [2]: 2% and 7%
Population Membrane Permeable-Phenotype (%) [2]: 1% and 7%
Population Mitochondria Different-Phenotype (%) [2]: 11% and 4%
Population Mitotic Cells (%) [2]: 57% and 58%
Population Normal (%) [2]: 97% and 92%
Population Pyknosed Nuclei (%) [2]: 13% and 19%
Population Tubulin-Different-Phenotype (%) [2]: 37% and 55%
Total Cell Count [2]: 211 and 174
Population Apoptotic (%) [3]: 55% and 50%
Population Fragmented Nuclei (%) [3]: 19% and 28%
Population Healthy Nuclei (%) [3]: 68% and 49%
Population Hoechst High Intensity Objects (%) [3]: 2% and 1%
Population Membrane Permeable-Phenotype (%) [3]: 2% and 7%
Population Mitochondria Different-Phenotype (%) [3]: 3% and 5%
Population Mitotic Cells (%) [3]: 44% and 50%
Population Normal (%) [3]: 97% and 98%
Population Pyknosed Nuclei (%) [3]: 12% and 22%
Population Tubulin-Different-Phenotype (%) [3]: 28% and 35%
Total Cell Count [3]: 144 and 110
Population Apoptotic (%) [4]: 48% and 50%
Population Fragmented Nuclei (%) [4]: 11% and 22%
Population Healthy Nuclei (%) [4]: 74% and 55%
Population Hoechst High Intensity Objects (%) [4]: 2% and 8%
Population Membrane Permeable-Phenotype (%) [4]: 1% and 6%
Population Mitochondria Different-Phenotype (%) [4]: 7% and 2%
Population Mitotic Cells (%) [4]: 52% and 50%
Population Normal (%) [4]: 97% and 92%
Population Pyknosed Nuclei (%) [4]: 13% and 22%
Population Tubulin-Different-Phenotype (%) [4]: 30% and 48%
Total Cell Count [4]: 190 and 175
Population Apoptotic (%) [5]: 62% and 75%
Population Fragmented Nuclei (%) [5]: 21% and 26%
Population Healthy Nuclei (%) [5]: 66% and 60%
Population Hoechst High Intensity Objects (%) [5]: 5% and 2%
Population Membrane Permeable-Phenotype (%) [5]: 1% and 8%
Population Mitochondria Different-Phenotype (%) [5]: 5% and 3%
Population Mitotic Cells (%) [5]: 37% and 25%
Population Normal (%) [5]: 94% and 97%
Population Pyknosed Nuclei (%) [5]: 12%
Population Tubulin-Different-Phenotype (%) [5]: 30% and 55%
Total Cell Count [5]: 135 and 99
Population Apoptotic (%) [6]: 63% and 51%
Population Fragmented Nuclei (%) [6]: 13% and 33%
Population Healthy Nuclei (%) [6]: 73% and 49%
Population Hoechst High Intensity Objects (%) [6]: 5% and 6%
Population Membrane Permeable-Phenotype (%) [6]: 3%
Population Mitochondria Different-Phenotype (%) [6]: 10% and 4%
Population Mitotic Cells (%) [6]: 36% and 48%
Population Normal (%) [6]: 94% and 93%
Population Pyknosed Nuclei (%) [6]: 12% and 17%
Population Tubulin-Different-Phenotype (%) [6]: 40% and 43%
Total Cell Count [6]: 187

CN1CCN(c2ccc(Nc3c4ccccc4nc4ccccc34)cc2)CC1.Cl.Cl.O
Population Apoptotic (%) [1]: 47% and 44%
Population Fragmented Nuclei (%) [1]: 15% and 28%
Population Healthy Nuclei (%) [1]: 69% and 56%
Population Hoechst High Intensity Objects (%) [1]: 1%
Population Membrane Permeable-Phenotype (%) [1]: 0% and 5%
Population Mitochondria Different-Phenotype (%) [1]: 3% and 5%
Population Mitotic Cells (%) [1]: 52% and 56%
Population Normal (%) [1]: 98%
Population Pyknosed Nuclei (%) [1]: 14% and 15%
Population Tubulin-Different-Phenotype (%) [1]: 23% and 34%
Total Cell Count [1]: 135 and 160
Population Apoptotic (%) [2]: 91% and 66%
Population Fragmented Nuclei (%) [2]: 42% and 65%
Population Healthy Nuclei (%) [2]: 49% and 29%
Population Hoechst High Intensity Objects (%) [2]: 8% and 16%
Population Membrane Permeable-Phenotype (%) [2]: 0% and 4%
Population Normal (%) [2]: 91% and 83%
Population Pyknosed Nuclei (%) [2]: 8% and 4%
Population Tubulin-Different-Phenotype (%) [2]: 90% and 79%
Total Cell Count [2]: 158 and 177
Population Apoptotic (%) [3]: 70% and 60%
Population Fragmented Nuclei (%) [3]: 21% and 29%
Population Healthy Nuclei (%) [3]: 65% and 57%
Population Hoechst High Intensity Objects (%) [3]: 0%
Population Membrane Permeable-Phenotype (%) [3]: 0% and 3%
Population Mitochondria Different-Phenotype (%) [3]: 2% and 7%
Population Mitotic Cells (%) [3]: 29% and 40%
Population Normal (%) [3]: 99% and 100%
Population Pyknosed Nuclei (%) [3]: 12%
Total Cell Count [3]: 139 and 155
Population Apoptotic (%) [4]: 77% and 60%
Population Fragmented Nuclei (%) [4]: 47% and 69%
Population Healthy Nuclei (%) [4]: 39% and 27%
Population Hoechst High Intensity Objects (%) [4]: 16% and 21%
Population Membrane Permeable-Phenotype (%) [4]: 1% and 6%
Population Mitochondria Different-Phenotype (%) [4]: 66% and 34%
Population Mitotic Cells (%) [4]: 22% and 40%
Population Normal (%) [4]: 83% and 78%
Population Pyknosed Nuclei (%) [4]: 12% and 3%
Population Tubulin-Different-Phenotype (%) [4]: 94% and 84%
Total Cell Count [4]: 206 and 205
Population Apoptotic (%) [5]: 66% and 55%
Population Fragmented Nuclei (%) [5]: 23% and 25%
Population Healthy Nuclei (%) [5]: 70% and 68%
Population Hoechst High Intensity Objects (%) [5]: 1%
Population Membrane Permeable-Phenotype (%) [5]: 0% and 1%
Population Mitochondria Different-Phenotype (%) [5]: 4%
Population Mitotic Cells (%) [5]: 33% and 44%
Population Normal (%) [5]: 98%
Population Pyknosed Nuclei (%) [5]: 6% and 5%
Population Tubulin-Different-Phenotype (%) [5]: 26%
Total Cell Count [5]: 144 and 157
Population Fragmented Nuclei (%) [6]: 71% and 88%
Population Healthy Nuclei (%) [6]: 15% and 11%
Population Hoechst High Intensity Objects (%) [6]: 45% and 38%
Population Membrane Permeable-Phenotype (%) [6]: 15% and 25%
Population Mitochondria Different-Phenotype (%) [6]: 30% and 12%
Population Normal (%) [6]: 54% and 61%
Population Pyknosed Nuclei (%) [6]: 12% and 0%
Population Tubulin-Different-Phenotype (%) [6]: 25% and 56%
Total Cell Count [6]: 235 and 236
